Assays:
[1] = biological target: T1, SAM-TIR protein (human SARM1) (Homo sapiens, UniProt Q6SZW1); experiment: Washout assay with plate-bound SAM-TIR; type: biochemical; conditions: 2 h treatment, plates rinsed, assayed 60 min after removal of compound
T1 sequence (Q6SZW1 408-700): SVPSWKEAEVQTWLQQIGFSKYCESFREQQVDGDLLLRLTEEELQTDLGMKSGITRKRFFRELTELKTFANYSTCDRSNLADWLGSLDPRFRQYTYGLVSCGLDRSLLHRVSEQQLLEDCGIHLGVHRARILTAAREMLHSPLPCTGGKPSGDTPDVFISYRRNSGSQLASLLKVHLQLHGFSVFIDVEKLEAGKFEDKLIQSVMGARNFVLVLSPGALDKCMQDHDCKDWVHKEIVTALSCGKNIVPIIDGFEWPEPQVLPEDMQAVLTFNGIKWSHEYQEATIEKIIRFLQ
How it was run: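 SAM-TIR lysate (30 µg/ml total protein) was captured via its Strep-tag on Strep-Tactin XT plates, and unbound material was rinsed off. Bound enzyme was exposed to test compound for 2 h, rinsed, then held in assay solution without NAD+ for 0, 10 or 60 min. Wells were rinsed again, and activity was started by adding NAD+. A reversible reference inhibitor was run alongside.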

mouse DRG neurons = experiment: Axon degeneration assay after axotomy in mouse DRG cultures; type: cell-based; conditions: 3 h pulse at 10 µM, compound removed, axotomy immediately; examined 16-72 h
How it was run: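 Embryonic day 13.5 C57BL/6J mouse DRGs were trypsin/EDTA-dissociated (37°C, 15 min) and spot-plated at 5000 cells/well on poly-D-lysine/laminin in Neurobasal/B27 with NGF, uridine and fluorodeoxyuridine. At DIV 6–7, cultures got a 3 h pulse of test compound at 10 µM (from 10 mM DMSO stock; […] DMSO final). Compound was rinsed out, […]. Axons were manually cut with a micro-blade, then PFA-fixed and immunostained.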

- SARM1 inhibition after compound removal [1]: Substantial loss of inhibition
SMILES: Ic1cccc2cnccc12 [DSRM-3716]
- axonal protection after compound removal (mouse DRG neurons): completely lost

— PMC8634121 (Brain, 2021)
